Drawing on the RNAGym collection of RNA variant scans (doi:10.1126/science.aae0568), this text covers yeast fitness for 38 variants.

The labels stand for the following.
B1: tRNA (parent)
chain: GUUCCGUUGGCGUAAUGGUAACGCGUCUCCCUCCUAAGGAGAAGACUGCGGGUUCGAGUCCCGUACGGAACG

Variants at the floor of the assay were thinned out.

In this data set the parent is B1. Put plainly: yeast fitness relative to wild type (ratio to wild type); higher = fitter; tRNA-Arg(CCU), competitive growth, 37 C, YPD. In a few lines: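 Start and end populations of a pooled competition were compared by 100-nucleotide paired-end sequencing of gene amplicons. The Saccharomyces cerevisiae strains carried tRNA-Arg(CCU) gene variants at the native genomic locus, synthesised with a 3% per-site mutation rate at 69 sites, and competed in YPD at 37°C for 24 hours in six parallel replicates. Darwinian fitness relative to wild type was based on the change in genotype frequencies. Genotypes required ≥ 100 starting reads, and estimates < 0.5 were set to 0.5.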
GUUCCGUUGGCGUAAUGGUAACGCGUCCCCCUCCUAAGGAGAAGACUGCGGGUUCGGGUCCCGUACGGAACG [U28C A57G]: the yeast fitness came out at 0.896.

As to GUUCCGUUGGCGUAAUGGUAACGCGUCCCCUUCCUAAGGAGAAGACUGCGGGUUCGAGUCCCGUACGGAACG [U28C C31U], the yeast fitness came out at 0.981.

As for GUUCCGUUGGCGUAAUGGUAACGCGUCCCCCUCCUAAGGAGCAGACUGCGGGUUCGAGUCCCGUACGGAACG [U28C A42C], the yeast fitness amounted to 0.858.

For the variant GUUCCGUUGGCGUAAUGGUAACGCGUCCCCCUCCUAAGGAGAAAACUGCGGGUUCGGGUCCCGUACGGAACG [U28C G44A A57G], the yeast fitness was 0.578.

Consider GUUCCGUUGGCGUAAUGGUAACGCGUCCCCCUUCUAAGGAGAAGUCUGCGGGUUCGAGUCCCGUACGGAACG [U28C C33U A45U], for which the yeast fitness was found to be 0.578.

As to GUUCCGUUGGCGUAAUGGUAACGCGUCCCCCUCCUAAGGGGAAGACUGCGGGUUCGAGUCCCGUACGGAUCG [U28C A40G A70U], the yeast fitness was 0.603.

As for GUUCCGUUGGCGUAAUGGUAACGCGUCCCCCUCCUAAGGAGAAGUCUGCGGGUUCGAGUCCCGUACGGAACG [U28C A45U], the yeast fitness worked out at 0.985.

For the variant GUUCCGUUGGCGUAAUGGUAACGCGUCCCCCUCCUAAGGAGAAGCCUGCGGGUUCGAGUCCCGUACGGAACG [U28C A45C], the yeast fitness came out at 0.993.

Take GUUCCGUUGGCGUAAUGGUAACGCGUCCCCCUCCUAAGGAGAAGACUGCGCGUUCGAGUCCCGUCCGGAACG [U28C G51C A65C]: the yeast fitness was not above 0.5.

Take GUUCCGUUGGCGUAAUGGUAACGCGUCCCCCUCCUAAGGACAAGACUGAGGGUUCGAGUCUCGUACGGAUCG [U28C G41C C49A C61U A70U]: the yeast fitness was not above 0.5.

With GUUCCGUUGGCGUAAUGGUAACGCGUCCCCCUGCUAAGGAGAAGACUGCGGGUUCGAGUCCCGUAAGGAACG [U28C C33G C66A], the yeast fitness is 0.616.

As to GUUCCGUUGGCGUAAUGGUAACGCGUCCCCCUCCUAAGGAGCAGACUGCGGGUUUGAGUCCCGUACGCAACG [U28C A42C C55U G68C], the yeast fitness is not above 0.5.

Take GUUCCGUUGGCGUAAUGGUAACGCGUCCCCCUCCUAAGGAGAAGCCUGCAGGUUCGAGUCCUGUACGGAACG [U28C A45C G50A C62U]: the yeast fitness was not above 0.5.

Turning to GUUCCGUUGGCGUAAUGGUAACGCGUCCCCCUCCUAAGGAGAAGACUGCGGAUUCGAGUCUCGUACGGACCG [U28C G52A C61U A70C], the yeast fitness was determined as 0.549.

For GUUCCGUUGGCGUAAUGGUAACGCGUCCCCCUGCUAAGGGGAAGACUGCGCGUUCGAGUCUCGUUCGGAACG [U28C C33G A40G G51C C61U A65U], the yeast fitness is not above 0.5.

As to GUUCCGUUGGCGUAAUGGUAACGCGUCCCCCUCCUAAGGGGAAGACUGCGGCUUCGAGUCCCGUACGGAACG [U28C A40G G52C], the yeast fitness was not above 0.5.

On to GUUCCGUUGGCGUAAUGGUAACGCGUCCCCCUCGUAAGGGGAGGAGUGCGGAUUUGAGUCCCGUACGGAACG [U28C C34G A40G A43G C46G G52A C55U], for which the yeast fitness amounted to 0.613.

Consider GUUCCGUUGGCGUAAUGGUAACGCGUCCCCCUCCUAAGGAGAAGACUGCGGGUUUGAGUCCCGUACCGAACG [U28C C55U G67C], for which the yeast fitness was 0.557.

On to GUUCCGUUGGCGUAAUGGUAACGCGUCCGCCUCCUAAGGAGAAGACUGCGGGUUCGAGUCCCGUACGGAACG [U28C C29G], for which the yeast fitness amounted to 0.566.

As to GUUCCGUUGGCGUAAUGGUAACGCGUCCACCUCCUAAGGAGAAGACUGCGGGUUCGAGUCCCGUACGGAACG [U28C C29A], the yeast fitness amounted to 0.703.

With GUUCCGUUGGCGUAAUGGUAACGCGUCCCCCUCCUACGGAGAAGACCGCGGGUUCGAGUCCCGUACGGAACG [U28C A37C U47C], the yeast fitness is 0.697.

GUUCCGUUGGCGUAAUGGUAACGCGUCCCCCUCCUAAGGAGACGAAUCCGGGUUCGAGUCCCGUACGGAACG [U28C A43C C46A G48C]: the yeast fitness is not above 0.5.

For the variant GUUCCGUUGGCGUAAUGGUAACGCGUCCCCCUCCUAAGGAGAAGACUGCGGGUUCGAGUCCCGUAAGGAACG [U28C C66A], the yeast fitness is 0.689.

For the variant GUUCCGUUGGCGUAAUGGUAACGCGUCCCCCUCCUACGGAGAAGACUGCGGGUUCAAGCCCCGUACGGAACG [U28C A37C G56A U59C], the yeast fitness is not above 0.5.

Turning to GUUCCGUUGGCGUAAUGGUAACGCGUCCCCCUCCUAACGAGAAGACUGCGCGUUCGAGUCCCGUACGGAACG [U28C G38C G51C], the yeast fitness was not above 0.5.

For GUUCCGUUGGCGUAAUGGUAACGCGUCACCCCCCUAAGGAGAAGACUGGGGAUUCGAGUCCCGUACGGAACG [U28A U32C C49G G52A], the yeast fitness was not above 0.5.

With GUUCCGUUGGCGUAAUGGUAACGCGUCCCCCUCCUAAGGAGCCGACUGCGGGUUGGGGUCCCGUACGGAACG [U28C A42C A43C C55G A57G], the yeast fitness is not above 0.5.

Take GUUCCGUUGGCGUAAUGGUAACGCGUCCCCCUCCUACGGUGAAGACUGCGGGUUUGAGUCCCGUACGGAACG [U28C A37C A40U C55U]: the yeast fitness amounted to 0.525.

Take GUUCCGUUGGCGUAAUGGUAACGCGUCCCCCUCCUAAGGAGAAGACUGCGGGUUCGAGUCCCGUGCGGAACG [U28C A65G]: the yeast fitness is 0.998.

In the case of GUUCCGUUGGCGUAAUGGUAACGCGUCCCCCUCCUAACGAGAAGACUGCGGAUUCGAGUCCCGUACGGAACG [U28C G38C G52A], the yeast fitness was not above 0.5.

As for GUUCCGUUGGCGUAAUGGUAACGCGUCCCCCUCCUAAGCAGAAGACUGCGGGUUCGAGUCCCGUACGGAACG [U28C G39C], the yeast fitness is 0.578.

On to GUUCCGUUGGCGUAAUGGUAACGCGUCCCCCUCCUAAGCAGAACACUGCGGGUUCGAAUCCCGUACGGAACG [U28C G39C G44C G58A], for which the yeast fitness was not above 0.5.

Take GUUCCGUUGGCGUAAUGGUAACGCGUCACCCUCCUAAGGAGAAGACUGCGGGUUCGAGUCCCGGACGGAACG [U28A U64G]: the yeast fitness is 0.709.

Take GUUCCGUUGGCGUAAUGGUAACGCGUCCCCCUCCUAAGGUGAAGACUGCGGGUUCGAGUCCCGUACGGAACG [U28C A40U]: the yeast fitness was found to be 1.01.

As to GUUCCGUUGGCGUAAUGGUAACGCGUCCCCCUCCUAAGGCGAAGACUGCGGGUUCGAGUCCCGUACGGAACG [U28C A40C], the yeast fitness amounted to 0.902.

Take GUUCCGUUGGCGUAAUGGUAACGCGUCCCCCUCCUAAGGAGACGACUGCGGGUUCGAGUCCCGUACCGAACG [U28C A43C G67C]: the yeast fitness came out at 0.528.

Take GUUCCGUUGGCGUAAUGGUAACGCGUCCCCCUCCUAAGGAAAAGACUGCGGGUUCGAGUCCCGUACGGAACG [U28C G41A]: the yeast fitness amounted to 0.783.

With GUUCCGUUGGCGUAAUGGUAACGCGUCCCCCUCCUAAGGACAAGACUGCGGGUUCGAGUCCCGUACGGAACG [U28C G41C], the yeast fitness was 0.712.
